How the values were obtained:
[1] = target: Glutamate receptor ionotropic, AMPA (Rattus norvegicus) (UniProt P19491+P19492+P19493+P19490); assay: Binding affinity against rat brain Non N-methyl-D-aspartate glutamate receptor glutamate site expressed in Xenopus oocyte
Summary of the method: (§1)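 Oocytes expressing whole rat brain poly(A)+ RNA (~50 ng injected), voltage-clamped with two electrodes 3–10 days after injection and perfused with Ringer pH 7.4. Antagonist perfused ~30 s before agonist, with washout over 1–5 min. Non-NMDA IC50 estimated from partial (three- or four-point) concentration-inhibition curves fit to a logistic equation with a slope factor. Final DMSO 0.03–0.3%.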

[2] = Selectivity for glycine site
[3] = target: Glutamate receptor ionotropic, NMDA 1 (Rattus norvegicus) (UniProt P35439); assay: The compound was tested for binding affinity against NMDA receptor glycine site in Xenopus oocyte
Summary of the method: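 Xenopus stage V–VI oocytes injected with ~50 ng rat whole-brain poly(A)+ RNA; two-electrode voltage clamp at −70 mV, 3–10 days post-injection, frog Ringer pH 7.4. NMDA fixed at 100 µM, glycine 1 µM; antagonist pre-applied ~30 s with glycine. Amplitude read at the slow second-phase peak; IC50 from 3–4-point inhibition curves fit with slope factor.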

Rattus norvegicus = species: Rattus norvegicus; assay: The compound was tested for binding affinity against Non N-methyl-D-aspartate glutamate receptor glutamate site expressed in Xenopus oocyte; summary of the method: as §1

Row | SMILES | Kb [1] [µM] | Selectivity [2] | Kb [3] [µM] | Kb (Rattus norvegicus) [µM]
1 | Oc1nc2cc(F)c(Cl)cc2nc1O | 10.8 | 4.5 | – | –
2 | O=[N+]([O-])c1cccc2nc(O)c(O)nc12 | > 100 | > 5.8 | – | –
3 | O=[N+]([O-])c1c(Cl)ccc2nc(O)c(O)nc12 | 36.4 | 74 | – | –
4 | O=[N+]([O-])c1c(Cl)c(Cl)c(Cl)c2nc(O)c(O)nc12 | 14.1 | 11 | – | –
5 | O=[N+]([O-])c1cc(Cl)cc2nc(O)c(O)nc12 | 8.02 | 16 | – | –
6 | Oc1nc2ccccc2nc1O | 98.2 | 5.9 | – | –
7 | Oc1nc2cc(Cl)c(Br)cc2nc1O | 5.7 | 16 | – | –
8 | Oc1nc2cc(C(F)(F)F)cc(Br)c2nc1O | 4.29 | 4.2 | – | –
9 | O=[N+]([O-])c1c(Br)c(C(F)(F)F)cc2nc(O)c(O)nc12 | 0.47 | 17 | – | –
10 | Nc1c(Br)c(Br)cc2nc(O)c(O)nc12 | 3.32 | 66 | – | –
11 | O=[N+]([O-])c1c(Br)ccc2nc(O)c(O)nc12 | 36.3 | 28 | – | –
12 | Oc1nc2cc(Br)cc(C(F)(F)F)c2nc1O | 3.4 | 14 | – | –
13 | Oc1nc2cc(Cl)c(C(F)(F)F)cc2nc1O | 2.55 | 9.8 | – | –
14 | Nc1c(Cl)c(Cl)cc2nc(O)c(O)nc12 | 5.19 | 88 | – | –
15 | Oc1nc2cc(F)c(F)cc2nc1O | 21.5 | 4.5 | – | –
16 | O=[N+]([O-])c1ccc2nc(O)c(O)nc2c1 | 1.67 | 0.7 | – | –
17 | Oc1nc2cc(F)cc(C(F)(F)F)c2nc1O | 16.3 | 4.8 | – | –
18 | O=[N+]([O-])c1c(Br)c(F)cc2nc(O)c(O)nc12 | 3.45 | 35 | – | –
19 | Oc1nc2cc(C(F)(F)F)cc(Cl)c2nc1O | 3.7 | 7.1 | – | –
20 | CC(=O)Nc1c(Cl)c(Cl)cc2nc(O)c(O)nc12 | 5.57 | 23 | – | –
21 | O=c1[nH]c2cc(Cl)c(Cl)c([N+](=O)[O-])c2[nH]c1=O | 1.5 | 254 | – | –
22 | Oc1nc2cc(F)c(F)c(F)c2nc1O | 30.4 | 5.4 | – | –
23 | Oc1nc2cc(F)c(Cl)c(F)c2nc1O | 13.2 | 7.3 | – | –
24 | O=[N+]([O-])c1c(Br)c(Cl)cc2nc(O)c(O)nc12 | 0.95 | 120 | – | –
25 | Oc1nc2cc(Cl)cc(C(F)(F)F)c2nc1O | 4.67 | 7.6 | – | –
26 | O=[N+]([O-])c1c(F)c(Br)cc2nc(O)c(O)nc12 | 1.4 | 35 | – | –

Row | SMILES | Kb [1] [µM] | Selectivity [2] | Kb [3] [µM] | Kb (Rattus norvegicus) [µM]
27 | O=[N+]([O-])c1c(Cl)c(Br)cc2nc(O)c(O)nc12 | 1.24 | 170 | – | –
28 | O=[N+]([O-])c1c(C(F)(F)F)cc(Cl)c2nc(O)c(O)nc12 | > 30 | – | – | –
29 | Oc1nc2cc(Cl)c(Cl)cc2nc1O | 4.81 | 13 | – | –
30 | Oc1nc2cc(Br)c(C(F)(F)F)cc2nc1O | 1.49 | 5.7 | – | –
31 | Oc1nc2cc(Cl)cc(Cl)c2nc1O | 9.27 | 13 | – | –
32 | O=[N+]([O-])c1c(Cl)c(C(F)(F)F)cc2nc(O)c(O)nc12 | 0.55 | 15 | – | –
33 | Nc1c(C(F)(F)F)cc(Cl)c2nc(O)c(O)nc12 | 63.4 | – | – | –
34 | O=[N+]([O-])c1c(F)c(Cl)cc2nc(O)c(O)nc12 | 1.61 | 81 | – | –
35 | Oc1nc2cc(C(F)(F)F)c(Cl)c(Cl)c2nc1O | 1.23 | 6.5 | – | –
36 | O=[N+]([O-])c1c(F)c(Cl)c(F)c2nc(O)c(O)nc12 | 6.56 | 23 | – | –
37 | O=[N+]([O-])c1c(Cl)cc2nc(O)c(O)nc2c1[N+](=O)[O-] | – | 24 | 0.042 | 0.99
38 | Oc1nc2cc(Cl)c(Cl)c(Br)c2nc1O | 4.11 | 43 | – | –
39 | Oc1nc2cc(Br)cc(Br)c2nc1O | 6.01 | 6.8 | – | –
40 | O=[N+]([O-])c1cc2nc(O)c(O)nc2cc1Cl | 0.64 | 2.3 | – | –
41 | O=[N+]([O-])c1c(Br)c(Br)cc2nc(O)c(O)nc12 | – | 140 | – | 0.89
42 | Oc1nc2cc(F)c(F)c(Cl)c2nc1O | 17.9 | 10 | – | –
43 | Oc1nc2cc(Cl)c(Cl)c(Cl)c2nc1O | 4.19 | 51 | – | –
44 | Oc1nc2cc(Br)c(Br)cc2nc1O | 4.05 | 19 | – | –
45 | O=[N+]([O-])c1c(F)c(F)cc2nc(O)c(O)nc12 | 6.01 | 19 | – | –
46 | Oc1nc2cc(C(F)(F)F)cc(C(F)(F)F)c2nc1O | 2.21 | 4.9 | – | –
47 | O=[N+]([O-])c1cc(C(F)(F)F)cc2nc(O)c(O)nc12 | 4.13 | 13 | – | –
48 | Oc1nc2cc(Cl)c(Cl)c(C(F)(F)F)c2nc1O | 2.66 | 14 | – | –
49 | Oc1nc2cc(F)c(C(F)(F)F)cc2nc1O | 3.78 | 1.5 | – | –
50 | Oc1nc2c(F)c(F)c(F)c(F)c2nc1O | 26.6 | 8 | – | –
51 | Oc1nc2ccc(Br)cc2nc1O | 11.2 | 4.7 | – | –
52 | Oc1nc2ccc(Cl)cc2nc1O | 16.4 | 6.3 | – | –

Reference: ChEMBL document CHEMBL1128173, “Synthesis and structure-activity relationships of substituted 1,4-dihydroquinoxaline-2,3-diones: antagonists of N-methyl-D-aspartate (NMDA) receptor glycine sites and non-NMDA glutamate receptors” (J Med Chem, 1995)
